According to ChEMBL document CHEMBL1147795, “cis-2,5-dicyanopyrrolidine inhibitors of dipeptidyl peptidase IV: synthesis and in vitro, in vivo, and X-ray crystallographic characterization” (J Med Chem, 2006):
Active and inactive are the calls of the source. No cut-off for these calls is given here.

Columns and labels:
[1] = target: Dipeptidyl peptidase 4 (Homo sapiens, UniProt P27487); assay: Inhibition of human recombinant DPP4
[2] = Volume of distribution in Sprague-Dawley rat; type: ADME, organism-based; conditions: in vivo, read-out: Vdss
Method in brief: (§1)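 Male Sprague-Dawley rats (200-250 g), jugular vein cannulated. IV bolus 1.0 mg/kg in sterile saline; oral gavage 5.0 mg/kg in 0.5% methylcellulose. Blood sampled 0 to 24 h into lithium heparin, plasma frozen at -70 °C, compound quantified by LC/MS/MS after acetonitrile protein precipitation (standard curve 1.0-2000 ng/mL).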

[3] = organism: Rattus norvegicus; assay: Hepatic clearance in Sprague-Dawley rat; type: ADME, organism-based, Liver; conditions: in vivo; method in brief: as §1
[4] = Half life in Sprague-Dawley rat at 5 mg/kg, po; type: ADME, organism-based; parameters: dose 5 mg/kg, route oral; conditions: in vivo; method in brief: as §1
[5] = Half life in Sprague-Dawley rat at 1 mg/kg, iv; type: ADME, organism-based; parameters: dose 1 mg/kg, route intravenous; conditions: in vivo; method in brief: as §1
[6] = target: Dipeptidyl peptidase 4 (Mus musculus) (UniProt P28843); assay: Lowering of glucose level in diabetic KK/H1J mouse at 3 mg/kg, po; type: functional, organism-based; parameters: dose 3 mg/kg
Method in brief: (§2)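 Diabetic KK/H1J mice fasted overnight, 10 per group, dosed orally in 0.5% methylcellulose. Glucose given orally at t = 15 min; plasma glucose at t = 45 min.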

[7] = Bioavailability in Sprague-Dawley rat; type: ADME, organism-based; conditions: in vivo; method in brief: as §1
[8] = target: Dipeptidyl peptidase 4 (Mus musculus) (UniProt P28843); assay: Lowering of glucose level in diabetic KK/H1J mouse at 5 mg/kg, po; type: functional, organism-based; parameters: dose 5 mg/kg; method in brief: as §2
[9] = Percent of unbound ligand in human plasma; type: ADME
[10] = Percent of unbound ligand in cynomolgus monkey plasma; type: ADME, cell-free, Macaca fascicularis
[11] = system: Cynomolgus monkey; assay: Hepatic clearance in cynomolgus monkey; type: ADME, organism-based, Macaca fascicularis, Liver; conditions: in vivo
Method in brief: (§3)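 Dog and monkey PK: oral dosing at 1 mg kg^-1 in sterile water, intravenous at 1 mg kg^-1 in sterile saline.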

[12] = Bioavailability in Beagle dog; type: ADME, organism-based, Canis lupus familiaris; conditions: in vivo; method in brief: as §3
[13] = system: Canis familiaris; assay: Increase in thiocyanate ion in dog plasma at 3 mg/kg, po after 24 hrs; type: ADME, organism-based, Canis lupus familiaris; parameters: dose 3 mg/kg, route oral; conditions: in vivo
Method in brief: (§4)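 Stored plasma from earlier oral dosing (rat 15 mg kg^-1, dog and monkey 3 mg kg^-1) analysed for thiocyanate through 24 h, compared with the t = 0 sample.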

[14] = organism: Rattus norvegicus; assay: AUC (0-infinity) in Sprague-Dawley rat; type: ADME, organism-based, Plasma; parameters: time infinity; conditions: in vivo; method in brief: as §1
[15] = Volume of distribution in cynomolgus monkey; type: ADME, organism-based, Macaca fascicularis; conditions: in vivo, read-out: Vdss; method in brief: as §3
[16] = Percent of unbound ligand in Beagle dog plasma; type: ADME, cell-free, Canis lupus familiaris
[17] = system: Rattus norvegicus; assay: Increase in thiocyanate ion in rat plasma at 15 mg/kg, po after 24 hrs; type: ADME, organism-based; parameters: dose 15 mg/kg, route oral; conditions: in vivo; method in brief: as §4
[18] = Tmax in Sprague-Dawley rat; type: ADME, organism-based; conditions: in vivo; method in brief: as §1
[19] = Tmax in cynomolgus monkey; type: ADME, organism-based, Macaca fascicularis; conditions: in vivo; method in brief: as §3
[20] = Bioavailability in cynomolgus monkey; type: ADME, organism-based, Macaca fascicularis; conditions: in vivo; method in brief: as §3
[21] = Half life in cynomolgus monkey at 1 mg/kg, iv; type: ADME, organism-based, Macaca fascicularis; parameters: dose 1 mg/kg, route intravenous; conditions: in vivo; method in brief: as §3
[22] = Volume of distribution in Beagle dog; type: ADME, organism-based, Canis lupus familiaris; conditions: in vivo, read-out: Vdss; method in brief: as §3
[23] = organism: Canis familiaris; assay: Hepatic clearance in Beagle dog; type: ADME, organism-based, Canis lupus familiaris, Liver; conditions: in vivo; method in brief: as §3
[24] = Half life in cynomolgus monkey at 1 mg/kg, po; type: ADME, organism-based, Macaca fascicularis; parameters: dose 1 mg/kg, route oral; conditions: in vivo; method in brief: as §3
[25] = Half life in Beagle dog at 1 mg/kg, iv; type: ADME, organism-based, Canis lupus familiaris; parameters: dose 1 mg/kg, route intravenous; conditions: in vivo; method in brief: as §3
[26] = Tmax in Beagle dog; type: ADME, organism-based, Canis lupus familiaris; conditions: in vivo; method in brief: as §3
[27] = system: Rhesus monkey; assay: Increase in thiocyanate ion in monkey plasma at 3 mg/kg, po after 24 hrs; type: ADME, organism-based; parameters: dose 3 mg/kg, route oral; conditions: in vivo; method in brief: as §4
[28] = organism: Rattus norvegicus; assay: Cmax in Sprague-Dawley rat; type: ADME, organism-based; conditions: in vivo; method in brief: as §1
[29] = Half life in Beagle dog at 1 mg/kg, po; type: ADME, organism-based, Canis lupus familiaris; parameters: dose 1 mg/kg, route oral; conditions: in vivo; method in brief: as §3
[30] = Percent of unbound ligand in Sprague-Dawley rat plasma; type: ADME, cell-free
[31] = target: Dipeptidyl peptidase 4 (Mus musculus) (UniProt P28843); assay: Lowering of glucose level in diabetic KK/H1J mouse at 10 mg/kg, po; type: functional, organism-based; parameters: dose 10 mg/kg; method in brief: as §2
[32] = Solubility in unbuffered water; type: physicochemical
Method in brief: (§5)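 Solubility of the mono-hydrochloride salt measured in PBS pH 6.5 and in unbuffered water; final pH of the water solution 2.0.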

[33] = Solubility in phosphate buffered saline at pH 6.5; type: physicochemical; method in brief: as §5
[34] = target: Dipeptidyl peptidase 4 (Mus musculus) (UniProt P28843); assay: Lowering of glucose level in diabetic KK/H1J mouse at 0.3 mg/kg, po; type: functional, organism-based; parameters: dose 0.3 mg/kg
Method in brief: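 Overnight-fasted diabetic KK/H1J mice, 10 per group, given compound orally in 0.5% methylcellulose (0.2 mL per mouse), then an oral glucose challenge at t = 15 min. Retro-orbital bleeds were taken at 0, 15 and 45 min for plasma glucose. […] Scored significant or nonsignificant.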

[35] = target: Dipeptidyl peptidase 4 (Mus musculus) (UniProt P28843); assay: Lowering of glucose level in diabetic KK/H1J mouse at 2.5 mg/kg, po; type: functional, organism-based; parameters: dose 2.5 mg/kg; method in brief: as §2
[36] = target: Dipeptidyl peptidase 4 (Mus musculus) (UniProt P28843); assay: Increase in plasma GLP1 level in KK mouse at 5 mg/kg, po after 2 hrs; type: functional, organism-based; parameters: dose 5 mg/kg
Method in brief: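 Fed KK mice dosed 5 mg kg^-1 orally at t = 0. Blood sampled at intervals over 2 h for plasma GLP-1 and DPP-IV activity.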

Sequence of Dipeptidyl peptidase 4 (Mus musculus) (P28843 whole entry, looked up): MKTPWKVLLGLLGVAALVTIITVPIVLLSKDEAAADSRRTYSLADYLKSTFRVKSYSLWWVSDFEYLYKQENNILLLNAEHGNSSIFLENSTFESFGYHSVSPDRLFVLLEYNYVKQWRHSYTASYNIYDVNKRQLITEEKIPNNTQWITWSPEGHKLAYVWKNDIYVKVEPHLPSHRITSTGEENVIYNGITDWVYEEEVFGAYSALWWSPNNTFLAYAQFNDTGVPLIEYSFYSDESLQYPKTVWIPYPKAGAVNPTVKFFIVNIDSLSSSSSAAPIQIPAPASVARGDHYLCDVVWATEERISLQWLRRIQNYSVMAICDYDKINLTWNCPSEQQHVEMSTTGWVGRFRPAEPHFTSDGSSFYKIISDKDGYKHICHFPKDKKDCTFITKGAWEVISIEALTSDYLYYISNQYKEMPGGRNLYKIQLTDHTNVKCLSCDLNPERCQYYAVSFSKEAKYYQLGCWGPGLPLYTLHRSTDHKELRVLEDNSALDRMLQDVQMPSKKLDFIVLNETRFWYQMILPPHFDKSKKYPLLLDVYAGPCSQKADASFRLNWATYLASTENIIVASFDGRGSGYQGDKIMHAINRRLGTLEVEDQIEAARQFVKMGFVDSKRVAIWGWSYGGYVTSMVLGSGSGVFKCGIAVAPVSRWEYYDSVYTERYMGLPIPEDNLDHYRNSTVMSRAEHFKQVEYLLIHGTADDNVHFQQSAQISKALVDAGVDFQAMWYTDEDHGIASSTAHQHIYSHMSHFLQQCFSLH
Sequence of Dipeptidyl peptidase 4 (P27487 whole entry): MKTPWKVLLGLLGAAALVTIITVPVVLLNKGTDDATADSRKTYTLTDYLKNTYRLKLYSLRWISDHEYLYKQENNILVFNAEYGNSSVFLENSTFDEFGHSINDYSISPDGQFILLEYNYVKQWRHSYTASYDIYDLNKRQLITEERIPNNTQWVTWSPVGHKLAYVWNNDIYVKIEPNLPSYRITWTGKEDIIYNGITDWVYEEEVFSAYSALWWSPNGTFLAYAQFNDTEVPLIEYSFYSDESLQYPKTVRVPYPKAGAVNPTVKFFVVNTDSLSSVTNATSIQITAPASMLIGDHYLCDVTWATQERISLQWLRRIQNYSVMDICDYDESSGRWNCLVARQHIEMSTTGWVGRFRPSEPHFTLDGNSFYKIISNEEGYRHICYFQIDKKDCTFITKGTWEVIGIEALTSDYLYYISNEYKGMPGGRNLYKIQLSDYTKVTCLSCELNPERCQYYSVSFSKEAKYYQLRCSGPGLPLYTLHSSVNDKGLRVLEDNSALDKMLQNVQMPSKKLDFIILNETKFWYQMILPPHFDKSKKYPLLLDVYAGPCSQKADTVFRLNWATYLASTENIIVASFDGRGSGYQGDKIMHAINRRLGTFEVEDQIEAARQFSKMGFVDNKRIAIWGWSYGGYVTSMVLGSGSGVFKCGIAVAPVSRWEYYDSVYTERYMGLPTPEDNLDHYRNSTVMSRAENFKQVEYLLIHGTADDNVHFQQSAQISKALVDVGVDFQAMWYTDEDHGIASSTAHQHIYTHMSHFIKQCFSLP

CC1(NCC(=O)N2[C@H](C#N)CC[C@@H]2C#N)COC(C)(C)OC1
IC50 [1]: > 3 µM

CC(C)C(C)(C)NCC(=O)N1[C@H](C#N)CC[C@@H]1C#N
IC50 [1]: > 3 µM

N#C[C@@H]1CC[C@H](C#N)N1C(=O)CNC12CC3CC(CC(O)(C3)C1)C2
Vd [2]: 2.7 L/kg
CL [3]: 130 mL/min/kg
half-life [4]: 84 min
half-life [5]: 24 min
Activity [6]: 45%
bioavailability [7]: 42%
IC50 [1]: 0.074 µM

N#C[C@@H]1CC[C@H](C#N)N1C(=O)CNC12CC3CC(CC1C3)C2
Activity [8]: 62%
IC50 [1]: 0.072 µM

C#CC1(NCC(=O)N2[C@H](C#N)CC[C@@H]2C#N)CCCCC1
IC50 [1]: > 3 µM

N#C[C@@H]1CC[C@H](C#N)N1C(=O)CNC12CC3CC(CC(C3)C1)C2
Vd [2]: 3.1 L/kg
CL [3]: 80 mL/min/kg
half-life [5]: 36 min
Activity [6]: 55%

C[C@@H]1CC(C)(NCC(=O)N2[C@H](C#N)CC[C@@H]2C#N)C[C@@H]1C (stereo partly drawn)
IC50 [1]: > 3 µM

N#C[C@@H]1CC[C@H](C#N)N1C(=O)CNC1(CO)CCCC1 [listing 1 of 2 here]
Vd [2]: 1.4 L/kg
fraction unbound [9]: 0.77
fraction unbound [10]: 0.84
CL [11]: 42 mL/min/kg
bioavailability [12]: 93%
Activity [13]: Not Active
CL [3]: 70 mL/min/kg
AUC [14]: Dose-dependent effect
Vd [15]: 1.7 L/kg
fraction unbound [16]: 1
Activity [17]: Not Active
Tmax [18]: ≤ 60 min
Tmax [19]: ≤ 60 min
bioavailability [20]: 42%
half-life [21]: 36 min
Vd [22]: 1.3 L/kg
half-life [4]: 162 min
half-life [5]: 18 min
CL [23]: 22 mL/min/kg
half-life [24]: 144 min
half-life [25]: 48 min
bioavailability [7]: 77%
Tmax [26]: ≤ 60 min
Activity [27]: Not Active
Cmax [28]: Dose-dependent effect
half-life [29]: 318 min
fraction unbound [30]: 1

CC(C)(C)C(C)(C)NCC(=O)N1[C@H](C#N)CC[C@@H]1C#N
IC50 [1]: > 3 µM

CCC1(NCC(=O)N2[C@H](C#N)CC[C@@H]2C#N)CCCCC1
IC50 [1]: > 3 µM

CCOCC1(NCC(=O)N2[C@H](C#N)CC[C@@H]2C#N)CCCC1
Activity [31]: 79%
IC50 [1]: 0.064 µM

CCC(C)(C)NCC(=O)N1[C@H](C#N)CC[C@@H]1C#N
IC50 [1]: > 3 µM

CCC(C)(CC)NCC(=O)N1[C@H](C#N)CC[C@@H]1C#N
IC50 [1]: > 3 µM

N#C[C@@H]1CC[C@H](C#N)N1C(=O)CNC12CC3(F)CC(F)(CC(F)(C3)C1)C2
IC50 [1]: > 3 µM

Cl.N#C[C@@H]1CC[C@H](C#N)N1C(=O)CNC1(CO)CCCC1
solubility [32]: 200 mg/mL
solubility [33]: > 76 mg/mL

N#C[C@@H]1CC[C@H](C#N)N1C(=O)CNC1(CCCO)CCCCC1
IC50 [1]: > 3 µM

N#C[C@@H]1C[C@H](O)CN1C(=O)CNC12CC3CC(CC(C3)C1)C2
IC50 [1]: > 30 µM

N[C@H](C(=O)N1CC(F)(F)C(F)(F)C1)C1CCCCC1
Activity [31]: 57%

N#C[C@@H]1CC[C@H](C#N)N1C(=O)CNC1(Cc2ccccc2)CCCCC1
IC50 [1]: > 3 µM

N#C[C@@H]1CC[C@H](C#N)N1C(=O)CNC1(CO)CCCC1 [listing 2 of 2 here]
Activity [34]: 46%
Activity [31]: 67%
Activity [35]: 59%
Activity [36]: Active

CCC(C)(C)C1CCC(C)(NCC(=O)N2[C@H](C#N)CC[C@@H]2C#N)C1 (stereo partly drawn)
IC50 [1]: > 3 µM

N#C[C@@H]1CC[C@H](c2ccccc2)N1C(=O)CNC1(CO)CCCC1
IC50 [1]: > 30 µM

CC1(C)CCCC1(C)NCC(=O)N1[C@H](C#N)CC[C@@H]1C#N (stereo partly drawn)
IC50 [1]: > 3 µM

CC1(NCC(=O)N2[C@H](C#N)CC[C@@H]2C#N)CCSC1 (stereo partly drawn)
IC50 [1]: > 3 µM

C[C@H]1CC[C@@H](C#N)N1C(=O)CNC12CC3CC(CC(C3)C1)C2
IC50 [1]: > 30 µM

COC(=O)C1(NCC(=O)N2[C@H](C#N)CC[C@@H]2C#N)CCCC1
IC50 [1]: > 3 µM

CCCCOCC1(NCC(=O)N2[C@H](C#N)CC[C@@H]2C#N)CCCC1
Activity [31]: 16%
IC50 [1]: 0.091 µM

CNC(=O)C1(NCC(=O)N2[C@H](C#N)CC[C@@H]2C#N)CCCC1
IC50 [1]: > 3 µM

N#C[C@@H]1CC[C@H](C#N)N1C(=O)CNC1(CCO)CCCC1
IC50 [1]: > 3 µM

COCC1(NCC(=O)N2[C@H](C#N)CC[C@@H]2C#N)CCCC1
Vd [2]: 1.6 L/kg
CL [3]: 98 mL/min/kg
Activity [31]: 74%
half-life [4]: 38.4 min
half-life [5]: 12 min
bioavailability [7]: 48%
IC50 [1]: 0.084 µM
